Measured values taken from ChEMBL document CHEMBL1255429, “Efflux pumps are involved in the defense of Gram-negative bacteria against the natural products isobavachalcone and diospyrone” (2010).
Residues, ends and D or L forms follow the SMILES beside them. *: point of attachment. βNA = c1ccc2cc(N*)ccc2c1

Key:
Assay type in all cases: functional
Escherichia coli [1] = assay: Antimicrobial activity against Escherichia coli AG100A after 18 hrs by rapid INT colorimetric assay
Method in brief: (§1)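 Strains precultured overnight on Mueller-Hinton agar. Samples dissolved in DMSO-MHB, serially diluted twofold in MHB, inoculum 1.5 × 10^6 CFU/ml in MHB added; 37°C, 18 h; final DMSO <2.5%. 0.2 mg/ml INT then added, 30 min at 37°C. MIC = lowest concentration preventing yellow-to-pink reduction, i.e. complete growth inhibition.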

Klebsiella aerogenes [2] = assay: Antimicrobial activity against Enterobacter aerogenes EA27 after 18 hrs by rapid INT colorimetric assay; conditions: EA27, 18 h
Method in brief: (§2)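 Strains precultured overnight on Mueller-Hinton agar. Sample dissolved in DMSO-MHB, twofold serial dilutions in MHB, inoculum 1.5 × 10^6 CFU/ml; final DMSO below 2.5%. Incubated 37°C 18 h, then 0.2 mg/ml INT added, 30 min at 37°C. MIC = lowest concentration preventing yellow-to-pink change (complete growth inhibition). DMSO-only wells as negative control.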

Klebsiella aerogenes [3] = assay: Antimicrobial activity against Enterobacter aerogenes EA3 after 18 hrs by rapid INT colorimetric assay; conditions: EA3, 18 h; method in brief: as §2
Enterobacter cloacae [4] = assay: Antimicrobial activity against Enterobacter cloacae Ec07769 after 18 hrs by rapid INT colorimetric assay; conditions: Ec07769, 18 h; method in brief: as §2
Escherichia coli [5] = assay: Antimicrobial activity against tetracycline-resistant Escherichia coli AG102 after 18 hrs by rapid INT colorimetric assay in presence of efflux pump inhibitor phenylalanine arginine; conditions: AG102, 18 h
Method in brief: (§3)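 Broth microdilution MIC in Mueller-Hinton broth with PAßN at a final 20 μg/ml throughout. Twofold dilutions of sample from DMSO-MHB stock; inoculum 1.5 × 10^6 CFU/ml; 18 h at 37°C, final DMSO <2.5%. Growth read by INT (0.2 mg/ml, 30 min, 37°C). MIC taken as lowest concentration with no pink colour.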

Klebsiella aerogenes [6] = assay: Antimicrobial activity against Enterobacter aerogenes EA298 after 18 hrs by rapid INT colorimetric assay in presence of efflux pump inhibitor phenylalanine arginine; conditions: EA298, 18 h
Escherichia coli [7] = assay: Antimicrobial activity against tetracycline-resistant Escherichia coli AG100A after 18 hrs by rapid INT colorimetric assay in presence of efflux pump inhibitor phenylalanine arginine; method in brief: as §3
Klebsiella pneumoniae [8] = assay: Antimicrobial activity against Klebsiella pneumoniae KP63 after 18 hrs by rapid INT colorimetric assay; conditions: KP63, 18 h; method in brief: as §2
Klebsiella aerogenes [9] = assay: Antimicrobial activity against Enterobacter aerogenes EA289 after 18 hrs by rapid INT colorimetric assay; conditions: EA289, 18 h; method in brief: as §2
Pseudomonas aeruginosa [10] = assay: Antimicrobial activity against Pseudomonas aeruginosa PA124 after 18 hrs by rapid INT colorimetric assay in presence of efflux pump inhibitor phenylalanine arginine; conditions: PA124, 18 h
Pseudomonas aeruginosa [11] = assay: Antimicrobial activity against Pseudomonas aeruginosa PAO1 after 18 hrs by rapid INT colorimetric assay; conditions: PAO1, 18 h; method in brief: as §1
Klebsiella aerogenes [12] = assay: Antimicrobial activity against Enterobacter aerogenes EA294 after 18 hrs by rapid INT colorimetric assay in presence of efflux pump inhibitor phenylalanine arginine; conditions: EA294, 18 h
Klebsiella aerogenes [13] = assay: Antimicrobial activity against Enterobacter aerogenes EA5 after 18 hrs by rapid INT colorimetric assay; conditions: EA5, 18 h; method in brief: as §2
Pseudomonas aeruginosa [14] = assay: Antimicrobial activity against Pseudomonas aeruginosa PAO1 after 18 hrs by rapid INT colorimetric assay in presence of efflux pump inhibitor phenylalanine arginine; conditions: PAO1, 18 h
Escherichia coli [15] = assay: Antimicrobial activity against Escherichia coli ATCC 10536 after 18 hrs by rapid INT colorimetric assay in presence of efflux pump inhibitor phenylalanine arginine beta-naphthylamide; conditions: ATCC 10536, 18 h; method in brief: as §3
Escherichia coli [16] = assay: Antimicrobial activity against Escherichia coli AG100 after 18 hrs by rapid INT colorimetric assay in presence of efflux pump inhibitor phenylalanine arginine; conditions: AG100, 18 h
Klebsiella aerogenes [17] = assay: Antimicrobial activity against Enterobacter aerogenes EA27 after 18 hrs by rapid INT colorimetric assay in presence of efflux pump inhibitor phenylalanine arginine; conditions: EA27, 18 h
Klebsiella aerogenes [18] = assay: Antimicrobial activity against Enterobacter aerogenes EA-CM64 after 18 hrs by rapid INT colorimetric assay in presence of efflux pump inhibitor phenylalanine arginine; conditions: EA-CM64, 18 h
Pseudomonas aeruginosa [19] = assay: Antimicrobial activity against Pseudomonas aeruginosa PA124 after 18 hrs by rapid INT colorimetric assay; conditions: PA124, 18 h; method in brief: as §1
Klebsiella aerogenes [20] = assay: Antimicrobial activity against Enterobacter aerogenes EA289 after 18 hrs by rapid INT colorimetric assay in presence of efflux pump inhibitor phenylalanine arginine; conditions: EA289, 18 h
Escherichia coli [21] = assay: Antimicrobial activity against Escherichia coli ATCC 10536 after 18 hrs by rapid INT colorimetric assay; conditions: ATCC 10536, 18 h; method in brief: as §2
Klebsiella aerogenes [22] = assay: Antimicrobial activity against Enterobacter aerogenes EA3 after 18 hrs by rapid INT colorimetric assay in presence of efflux pump inhibitor phenylalanine arginine; conditions: EA3, 18 h
Escherichia coli [23] = assay: Antimicrobial activity against tetracycline-resistant Escherichia coli AG100A after 18 hrs by rapid INT colorimetric assay; method in brief: as §1
Klebsiella pneumoniae [24] = assay: Antimicrobial activity against Klebsiella pneumoniae KP55 after 18 hrs by rapid INT colorimetric assay in presence of efflux pump inhibitor phenylalanine arginine; conditions: KP55, 18 h
Klebsiella aerogenes [25] = assay: Antimicrobial activity against Enterobacter aerogenes EA294 after 18 hrs by rapid INT colorimetric assay; conditions: EA294, 18 h; method in brief: as §1
Escherichia coli [26] = assay: Antimicrobial activity against tetracycline-resistant Escherichia coli AG102 after 18 hrs by rapid INT colorimetric assay; conditions: AG102, 18 h; method in brief: as §1
Escherichia coli [27] = assay: Antimicrobial activity against Escherichia coli AG100A after 18 hrs by rapid INT colorimetric assay in presence of efflux pump inhibitor phenylalanine arginine
Klebsiella aerogenes [28] = assay: Antimicrobial activity against Enterobacter aerogenes ATCC 13048 after 18 hrs by rapid INT colorimetric assay in presence of efflux pump inhibitor phenylalanine arginine; conditions: ATCC 13048, 18 h
Klebsiella pneumoniae [29] = assay: Antimicrobial activity against Klebsiella pneumoniae KP63 after 18 hrs by rapid INT colorimetric assay in presence of efflux pump inhibitor phenylalanine arginine; conditions: KP63, 18 h
Klebsiella aerogenes [30] = assay: Antimicrobial activity against Enterobacter aerogenes EA5 after 18 hrs by rapid INT colorimetric assay in presence of efflux pump inhibitor phenylalanine arginine; conditions: EA5, 18 h
Escherichia coli [31] = assay: Antimicrobial activity against Escherichia coli ATCC 8739 after 18 hrs by rapid INT colorimetric assay in presence of efflux pump inhibitor phenylalanine arginine; conditions: ATCC 8739, 18 h; method in brief: as §3
Klebsiella pneumoniae [32] = assay: Antimicrobial activity against Klebsiella pneumoniae ATCC 11296 after 18 hrs by rapid INT colorimetric assay; conditions: ATCC 11296, 18 h; method in brief: as §1
Enterobacter cloacae [33] = assay: Antimicrobial activity against Enterobacter cloacae Ec1194 after 18 hrs by rapid INT colorimetric assay in presence of efflux pump inhibitor phenylalanine arginine; conditions: Ec1194, 18 h; method in brief: as §3
Klebsiella aerogenes [34] = assay: Antimicrobial activity against Enterobacter aerogenes EA298 after 18 hrs by rapid INT colorimetric assay; conditions: EA298, 18 h; method in brief: as §1
Klebsiella pneumoniae [35] = assay: Antimicrobial activity against Klebsiella pneumoniae KP55 after 18 hrs by rapid INT colorimetric assay; conditions: KP55, 18 h; method in brief: as §2
Enterobacter cloacae [36] = assay: Antimicrobial activity against Enterobacter cloacae Ec07769 after 18 hrs by rapid INT colorimetric assay in presence of efflux pump inhibitor phenylalanine arginine; conditions: Ec07769, 18 h
Klebsiella pneumoniae [37] = assay: Antimicrobial activity against Klebsiella pneumoniae ATCC 11296 after 18 hrs by rapid INT colorimetric assay in presence of efflux pump inhibitor phenylalanine arginine; conditions: ATCC 11296, 18 h
Enterobacter cloacae [38] = assay: Antimicrobial activity against Enterobacter cloacae Ec1194 after 18 hrs by rapid INT colorimetric assay; conditions: Ec1194, 18 h; method in brief: as §2
Escherichia coli [39] = assay: Antimicrobial activity against Escherichia coli ATCC 8739 after 18 hrs by rapid INT colorimetric assay; conditions: ATCC 8739, 18 h; method in brief: as §1
Klebsiella aerogenes [40] = assay: Antimicrobial activity against Enterobacter aerogenes ATCC 13048 after 18 hrs by rapid INT colorimetric assay; conditions: ATCC 13048, 18 h; method in brief: as §2
Klebsiella aerogenes [41] = assay: Antimicrobial activity against Enterobacter aerogenes EA-CM64 after 18 hrs by rapid INT colorimetric assay; conditions: EA-CM64, 18 h; method in brief: as §1
Escherichia coli [42] = assay: Antimicrobial activity against Escherichia coli AG100 after 18 hrs by rapid INT colorimetric assay; conditions: AG100, 18 h; method in brief: as §1

Measured: MIC

CCn1cc(C(=O)O)c(=O)c2cc(F)c(N3CCNCC3)cc21 [NORFLOXACIN]
256 µg/mL: Klebsiella aerogenes [2] | Klebsiella aerogenes [13]
0.06 µg/mL: Escherichia coli [21]
0.03 µg/mL: Escherichia coli [1] | Escherichia coli [15]
0.007 µg/mL: Escherichia coli [27]
0.25 µg/mL: Escherichia coli [5] | Escherichia coli [7] | Klebsiella aerogenes [28] | Klebsiella aerogenes [40]
32 µg/mL: Pseudomonas aeruginosa [10] | Klebsiella aerogenes [12] | Enterobacter cloacae [33] | Enterobacter cloacae [38]
64 µg/mL: Pseudomonas aeruginosa [19] | Klebsiella aerogenes [22] | Klebsiella aerogenes [25]
0.5 µg/mL: Klebsiella pneumoniae [37]
16 µg/mL: Klebsiella pneumoniae [8] | Klebsiella pneumoniae [35]
1 µg/mL: Pseudomonas aeruginosa [14] | Escherichia coli [23] | Escherichia coli [26] | Klebsiella pneumoniae [32]
4 µg/mL: Klebsiella pneumoniae [29] | Klebsiella aerogenes [41]
8 µg/mL: Klebsiella aerogenes [6] | Klebsiella pneumoniae [24] | Klebsiella aerogenes [34]
2 µg/mL: Pseudomonas aeruginosa [11] | Klebsiella aerogenes [18]
> 256 µg/mL: Enterobacter cloacae [4] | Enterobacter cloacae [36]
0.12 µg/mL: Escherichia coli [16] | Escherichia coli [31] | Escherichia coli [39] | Escherichia coli [42]
128 µg/mL: all other assays above

N=C(N)NCCC[C@H](NC(=O)[C@@H](N)Cc1ccccc1)C(=O)Nc1ccc2ccccc2c1 [PABETAN] (H-Phe-Arg-βNA)
> 256 µg/mL: Klebsiella aerogenes [2] | Klebsiella aerogenes [3] | Enterobacter cloacae [4] | Klebsiella pneumoniae [8] | Klebsiella aerogenes [9] | Pseudomonas aeruginosa [11] | Klebsiella aerogenes [13] | Pseudomonas aeruginosa [19] | Escherichia coli [21] | Escherichia coli [23] | Klebsiella aerogenes [25] | Escherichia coli [26] | Klebsiella aerogenes [34] | Klebsiella pneumoniae [35] | Enterobacter cloacae [38] | Escherichia coli [39] | Klebsiella aerogenes [40] | Klebsiella aerogenes [41] | Escherichia coli [42]
64 µg/mL: Escherichia coli [1]
256 µg/mL: Klebsiella pneumoniae [32]
